For nine compounds, inhibition and ED50 results are on record in ChEMBL document CHEMBL3091364, “Benzyloxybenzylammonium chlorides: Simple amine salts that display anticonvulsant activity” (Bioorg Med Chem, 2013).

Assay [1] has as its target 5-hydroxytryptamine receptor 2B (Homo sapiens) (UniProt P41595). The experiment in a line: Inhibition of 5-HT2B receptor (unknown origin) at 10 uM relative to control.
Assay [2] concerns the target 5-hydroxytryptamine receptor 1D (Homo sapiens) (UniProt P28221). The experiment in a line: Inhibition of 5-HT1D receptor (unknown origin) at 10 uM relative to control.
Assay [3] deals with Histamine H3 receptor (Homo sapiens) (UniProt Q9Y5N1). The experiment in a line: Inhibition of histamine H3 receptor (unknown origin) at 10 uM relative to control.
Histamine H3 receptor (Homo sapiens), sequence (Q9Y5N1 whole entry): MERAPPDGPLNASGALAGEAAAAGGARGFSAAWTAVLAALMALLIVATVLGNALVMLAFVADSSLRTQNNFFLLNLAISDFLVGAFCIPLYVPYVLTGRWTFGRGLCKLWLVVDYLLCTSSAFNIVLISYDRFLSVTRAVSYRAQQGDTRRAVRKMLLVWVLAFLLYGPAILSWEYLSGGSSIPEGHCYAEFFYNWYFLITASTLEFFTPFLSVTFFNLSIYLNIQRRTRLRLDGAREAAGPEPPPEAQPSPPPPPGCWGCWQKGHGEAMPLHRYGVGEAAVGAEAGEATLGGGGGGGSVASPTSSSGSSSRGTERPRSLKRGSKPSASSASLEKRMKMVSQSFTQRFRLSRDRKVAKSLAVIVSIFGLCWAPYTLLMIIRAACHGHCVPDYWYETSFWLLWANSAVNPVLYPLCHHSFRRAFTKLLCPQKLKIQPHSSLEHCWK
For assay [4], the target named is T1, Muscarinic acetylcholine receptor M5 (Homo sapiens) (UniProt P08912).
T1 sequence (whole entry): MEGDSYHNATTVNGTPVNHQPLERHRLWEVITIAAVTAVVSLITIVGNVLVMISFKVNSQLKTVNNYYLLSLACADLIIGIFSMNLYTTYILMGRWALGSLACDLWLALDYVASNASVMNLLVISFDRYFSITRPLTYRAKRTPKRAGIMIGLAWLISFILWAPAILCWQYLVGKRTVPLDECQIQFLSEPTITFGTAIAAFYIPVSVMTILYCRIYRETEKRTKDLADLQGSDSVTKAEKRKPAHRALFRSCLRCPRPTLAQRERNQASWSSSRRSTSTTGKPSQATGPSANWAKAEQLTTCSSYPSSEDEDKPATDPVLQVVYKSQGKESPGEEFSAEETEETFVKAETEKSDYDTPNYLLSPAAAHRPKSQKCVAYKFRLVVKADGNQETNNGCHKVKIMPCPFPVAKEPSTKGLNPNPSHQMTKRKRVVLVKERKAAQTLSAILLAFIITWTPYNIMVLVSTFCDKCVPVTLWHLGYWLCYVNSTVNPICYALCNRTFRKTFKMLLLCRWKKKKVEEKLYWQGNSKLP
Description: Inhibition of muscarinergic M5 receptor (unknown origin) at 10 uM relative to control.

Assay [5] addresses T2, Muscarinic acetylcholine receptor M4 (Homo sapiens) (UniProt P08173).
T2 sequence (whole entry): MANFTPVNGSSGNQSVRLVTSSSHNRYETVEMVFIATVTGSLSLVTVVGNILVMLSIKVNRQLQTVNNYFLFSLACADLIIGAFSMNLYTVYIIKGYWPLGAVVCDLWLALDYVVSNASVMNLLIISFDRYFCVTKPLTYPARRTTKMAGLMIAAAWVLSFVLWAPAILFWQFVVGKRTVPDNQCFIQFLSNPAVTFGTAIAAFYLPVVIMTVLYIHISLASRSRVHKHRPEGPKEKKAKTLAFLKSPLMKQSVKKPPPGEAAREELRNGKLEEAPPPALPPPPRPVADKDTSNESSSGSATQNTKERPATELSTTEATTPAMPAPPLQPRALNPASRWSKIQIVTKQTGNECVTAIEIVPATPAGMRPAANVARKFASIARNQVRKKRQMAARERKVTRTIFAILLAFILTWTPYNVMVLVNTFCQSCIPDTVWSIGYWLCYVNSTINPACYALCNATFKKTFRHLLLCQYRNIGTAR
The experiment in a line: Inhibition of muscarinergic M4 receptor (unknown origin) at 10 uM relative to control.

The species named for assay [6] is Rattus norvegicus. Description: Inhibition of BZP receptor in rat brain at 10 uM relative to control. It counts as tissue-based.
Assay [7] deals with T3, Muscarinic acetylcholine receptor M1 (Homo sapiens) (UniProt P11229).
T3 sequence (whole entry): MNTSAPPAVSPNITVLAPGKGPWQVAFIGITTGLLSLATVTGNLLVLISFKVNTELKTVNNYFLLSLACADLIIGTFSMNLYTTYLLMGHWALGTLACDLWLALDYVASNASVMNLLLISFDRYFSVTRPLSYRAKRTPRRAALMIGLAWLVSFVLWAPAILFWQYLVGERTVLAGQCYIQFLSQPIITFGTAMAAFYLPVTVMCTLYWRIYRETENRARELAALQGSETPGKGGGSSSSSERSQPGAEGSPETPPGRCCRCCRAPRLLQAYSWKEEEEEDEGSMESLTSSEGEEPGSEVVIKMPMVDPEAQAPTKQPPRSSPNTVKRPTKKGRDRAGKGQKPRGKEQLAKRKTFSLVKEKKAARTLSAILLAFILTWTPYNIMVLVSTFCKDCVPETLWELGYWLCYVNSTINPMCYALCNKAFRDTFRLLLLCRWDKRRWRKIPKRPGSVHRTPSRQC
Description: Inhibition of muscarinergic M1 receptor (unknown origin) at 10 uM relative to control.

For assay [8], the target named is 5-hydroxytryptamine receptor 6 (Homo sapiens) (UniProt P50406). Description: Inhibition of 5-HT6 receptor (unknown origin) at 10 uM relative to control.
5-hydroxytryptamine receptor 6 (Homo sapiens), sequence (P50406 whole entry): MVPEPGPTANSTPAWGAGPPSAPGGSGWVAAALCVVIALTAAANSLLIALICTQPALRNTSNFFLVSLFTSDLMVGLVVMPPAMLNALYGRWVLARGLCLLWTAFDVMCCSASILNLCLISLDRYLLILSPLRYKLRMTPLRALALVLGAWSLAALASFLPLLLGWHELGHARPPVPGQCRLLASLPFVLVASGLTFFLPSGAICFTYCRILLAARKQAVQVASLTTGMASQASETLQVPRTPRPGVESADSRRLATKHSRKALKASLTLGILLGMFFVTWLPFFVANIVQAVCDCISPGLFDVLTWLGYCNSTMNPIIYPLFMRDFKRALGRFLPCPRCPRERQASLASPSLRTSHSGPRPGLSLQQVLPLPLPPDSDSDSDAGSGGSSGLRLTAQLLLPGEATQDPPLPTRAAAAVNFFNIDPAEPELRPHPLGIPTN
Assay [9] addresses Muscarinic acetylcholine receptor M3 (Homo sapiens) (UniProt P20309). The experiment in a line: Inhibition of muscarinergic M3 receptor (unknown origin) at 10 uM relative to control.
Assay [10] addresses T4, D(4) dopamine receptor (Homo sapiens) (UniProt P21917).
T4 sequence (whole entry): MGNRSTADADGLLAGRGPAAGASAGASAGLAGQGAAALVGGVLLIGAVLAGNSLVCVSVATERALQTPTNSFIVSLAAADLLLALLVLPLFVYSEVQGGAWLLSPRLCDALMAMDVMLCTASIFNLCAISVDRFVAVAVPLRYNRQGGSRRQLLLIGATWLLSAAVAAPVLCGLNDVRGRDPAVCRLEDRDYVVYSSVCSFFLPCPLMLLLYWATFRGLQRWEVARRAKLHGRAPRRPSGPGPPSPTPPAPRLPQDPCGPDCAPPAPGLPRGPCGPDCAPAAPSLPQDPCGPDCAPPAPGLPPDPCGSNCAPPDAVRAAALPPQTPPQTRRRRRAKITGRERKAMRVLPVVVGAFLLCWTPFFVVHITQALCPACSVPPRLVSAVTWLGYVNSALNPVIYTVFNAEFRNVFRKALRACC
Description: Inhibition of dopaminergic D4 receptor (unknown origin) at 10 uM relative to control.

In assay [11] the test system is Rattus norvegicus. Description: Anticonvulsant activity in po dosed albino Sprague-Dawley rat assessed as protection against maximal electroshock-induced seizures measured at 0.25 to 4 hrs. It counts as functional. The method, boiled down:
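Screened under the NINDS ASP in male albino Carworth Farms No. 1 mice (ip) or male albino Sprague-Dawley rats (ip or po), using MES, 6 Hz (32 mA) and subcutaneous pentylenetetrazol seizure tests. Initial qualitative tests used preset doses (e.g., 30, 50, 100 mg/kg). ED50 values with 95% confidence intervals came from dose–response data collected at the time of peak effect.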
On the technique in general: In the maximal electroshock model the usual endpoint is tonic extension of the hind limbs.

As usually defined, the inhibition is the change of the read-out against control, counted positive when it falls. By ED50 is commonly meant the midpoint of the dose-response relation.

5-hydroxytryptamine receptor 1D (Homo sapiens), sequence (P28221 whole entry): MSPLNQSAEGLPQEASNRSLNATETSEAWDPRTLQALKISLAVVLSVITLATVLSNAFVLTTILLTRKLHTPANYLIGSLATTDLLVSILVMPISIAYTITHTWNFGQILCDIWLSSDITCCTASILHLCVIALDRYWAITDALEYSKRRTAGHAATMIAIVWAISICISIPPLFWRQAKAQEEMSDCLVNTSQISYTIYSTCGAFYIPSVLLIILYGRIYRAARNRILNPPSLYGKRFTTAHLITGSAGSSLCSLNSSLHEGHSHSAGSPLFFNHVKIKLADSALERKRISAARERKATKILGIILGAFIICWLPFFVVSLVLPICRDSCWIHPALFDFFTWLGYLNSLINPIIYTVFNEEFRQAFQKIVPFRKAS
5-hydroxytryptamine receptor 2B (Homo sapiens), sequence (P41595 whole entry): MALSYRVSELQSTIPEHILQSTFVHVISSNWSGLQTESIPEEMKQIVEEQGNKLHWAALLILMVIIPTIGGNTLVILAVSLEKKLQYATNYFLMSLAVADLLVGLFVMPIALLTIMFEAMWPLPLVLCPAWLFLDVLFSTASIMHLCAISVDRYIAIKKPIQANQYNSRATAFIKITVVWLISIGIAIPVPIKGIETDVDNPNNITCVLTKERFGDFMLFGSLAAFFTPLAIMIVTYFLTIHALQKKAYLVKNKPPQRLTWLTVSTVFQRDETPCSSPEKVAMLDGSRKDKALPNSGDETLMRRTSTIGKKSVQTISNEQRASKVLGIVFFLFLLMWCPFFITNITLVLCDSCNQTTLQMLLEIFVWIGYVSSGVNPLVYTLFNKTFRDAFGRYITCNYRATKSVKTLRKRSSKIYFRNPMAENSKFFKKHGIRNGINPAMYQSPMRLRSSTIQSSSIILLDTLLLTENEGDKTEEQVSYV
Muscarinic acetylcholine receptor M3 (Homo sapiens), sequence (P20309 whole entry, looked up): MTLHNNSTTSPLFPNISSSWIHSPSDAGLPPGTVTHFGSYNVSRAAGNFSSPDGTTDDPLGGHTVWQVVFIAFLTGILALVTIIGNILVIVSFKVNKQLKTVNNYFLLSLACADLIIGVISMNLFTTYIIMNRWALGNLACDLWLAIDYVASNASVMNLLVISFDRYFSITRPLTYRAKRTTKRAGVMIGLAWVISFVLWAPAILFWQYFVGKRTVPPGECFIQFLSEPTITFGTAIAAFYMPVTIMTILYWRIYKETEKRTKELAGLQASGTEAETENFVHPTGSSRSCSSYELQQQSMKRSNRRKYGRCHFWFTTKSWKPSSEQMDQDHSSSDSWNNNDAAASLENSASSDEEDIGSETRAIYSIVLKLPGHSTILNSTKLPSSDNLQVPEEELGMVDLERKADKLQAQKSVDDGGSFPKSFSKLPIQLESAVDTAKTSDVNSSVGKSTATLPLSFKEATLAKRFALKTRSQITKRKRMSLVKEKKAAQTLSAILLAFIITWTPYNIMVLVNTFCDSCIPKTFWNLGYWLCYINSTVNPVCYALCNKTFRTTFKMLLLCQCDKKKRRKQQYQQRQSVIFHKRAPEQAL

In the case of `Cl.NCc1ccc(OCc2ccccc2OC(F)(F)F)cc1`, the inhibition in assay [1] came out at 49%; in assay [2], 0.5%; in [3], 11.8%; in assay [4], 0.4%; in assay [5] it was 1.6%; in the assay filed under Rattus norvegicus [6], 5.9%. Besides, the inhibition in assay [7] came out at 67.3%; in assay [8], 22%; in assay [9], 19.5%; in assay [10], 94.6%.
As for `Cl.NCc1ccc(OCc2ccc(F)cc2)cc1`, the inhibition is 46.5% in assay [1]; 12.7% in assay [2]; 35% in assay [3]; 6.4% in assay [4]; 10.4% in assay [5]; 8.9% in the assay listed under Rattus norvegicus [6]. The inhibition in assay [7] was found to be 18.6%; in assay [8], 18.1%; in [9], 7%; in assay [10], 19.5%. Besides, the ED50 with Rattus norvegicus [11] is over 30 mg/kg.
For `Cl.NCc1ccc(OCc2cccc(F)c2)cc1`, the inhibition is 87.3% in assay [1]; -2.8% in assay [3]; 25.8% in the assay listed under Rattus norvegicus [6]; 37.5% in [7]; 44.8% in assay [8]; -2.1% in [9]. In assay [10], the inhibition was determined as 9.9%. Besides, in the assay on Rattus norvegicus [11], the ED50 is over 30 mg/kg.
As to `Cl.NCc1ccc(OCc2ccccc2)cc1`, the inhibition was 55.7% in [1]; -3.3% in assay [2]; 11.2% in assay [3]; -2.7% in assay [4]; 12.7% in the assay listed under Rattus norvegicus [6]; 28.9% in assay [7]. Besides, the values for the inhibition in [8], in [9] and in assay [10] were 26.9%, 1% and 27.4%, respectively. The ED50 in the assay with Rattus norvegicus [11] is over 30 mg/kg.
As to `Cl.NCc1ccc(OCc2cccc(OC(F)(F)F)c2)cc1`, the inhibition in [1] was determined as 51.4%; in [2], 12.3%; in assay [3] it was 21.7%; in assay [4] it was 0.8%; in assay [5], 4.3%; in the assay listed under Rattus norvegicus [6] it was 19.8%. For the same compound, the inhibition in assay [8] was 34.3%; in [9], -3.5%; in assay [10] it was 22.1%. Further, in the assay with Rattus norvegicus [11], the ED50 was over 30 mg/kg.
As to `Cl.NCc1ccc(OCc2cccc(Cl)c2)cc1`, the inhibition in [1] is 39.8%; in assay [2], -0.7%; in assay [3] it was 19.3%; in assay [4], 17.7%; in assay [5], 0.2%; in the assay filed under Rattus norvegicus [6] it was -4.4%. The inhibition in [7] is 17.6%; in assay [8], 52.4%; in assay [9], 11.9%; in assay [10], 79.4%. Also, the ED50 in the assay on Rattus norvegicus [11] was over 30 mg/kg.
On to `Cl.NCc1ccc(OCc2ccc(Cl)cc2)cc1`, for which the inhibition in [1] turned out to be 40.6%; in [2], 1.6%; in [3], 35.3%; in assay [4], 13.6%; in [5], 3.5%; in the assay filed under Rattus norvegicus [6], 6.5%. The inhibition in assay [7] came out at 18.8%; in assay [8], 50.5%; in assay [9], 13.7%; in assay [10] it was 24.7%. For the same compound, the ED50 in the assay with Rattus norvegicus [11] is over 30 mg/kg.
Consider `Cl.NCc1ccc(OCc2ccccc2F)cc1`, for which the inhibition in assay [1] was 82.4%; in assay [3] it was -0.4%; in assay [4], -8.5%; in assay [5] it was -9%; in the assay filed under Rattus norvegicus [6], -1.5%; in assay [7] it was 42%. In addition, the values for the inhibition in [8], in assay [9] and in [10] were 21.3%, 12.7% and 44%, respectively. For the same compound, in the assay with Rattus norvegicus [11], the ED50 is over 30 mg/kg.
Take `Cl.NCc1ccc(OCc2ccc(OC(F)(F)F)cc2)cc1`: the inhibition in [1] was 34.4%; in assay [2] it was 4.9%; in [3] it was 21.1%; in assay [4], 1.7%; in assay [5] it was -4.7%; in the assay listed under Rattus norvegicus [6] it was 0.3%. Moreover, the inhibition in assay [7] is 26.6%; in assay [8], 8.9%; in [9], -6.5%; in [10], -0.2%. Besides, in the assay on Rattus norvegicus [11], the ED50 was over 30 mg/kg.
